Measured values reported in ChEMBL document CHEMBL4229364, “Structure-activity relationships of 2, 4-disubstituted pyrimidines as dual ERα/VEGFR-2 ligands with anti-breast cancer activity” (Eur J Med Chem, 2018).
The source made the active and inactive calls. No cut-off for these calls is given here.

Columns and labels:
HUVEC = experiment: Antiproliferative activity against HUVEC after 48 hrs by MTT assay; format: functional, cell-based; conditions: Homo sapiens
Outline: (§1)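 MTT assay. Cells were grown in RPMI1640 with 10% FBS and penicillin/streptomycin at 37°C, 5% CO2, seeded at 1×10^5/mL and rested 24 h. Compound was added at 4×10^-5 to 1×10^-6 mol/L for 48 h; controls received 1% DMSO. MTT (5 mg/mL) was added for 4 h in the dark and the formazan dissolved in DMSO. A490 was read and IC50 derived.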

Chorioallantoic membrane = experiment: In vivo antiangiogenic activity in chicken egg chorioallantoic membrane at 1 uM after 72 hrs; format: functional, organism-based; conditions: Gallus gallus
Outline: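 Chick CAM assay. Fertilized eggs were incubated 7 days at 37°C, then a window of about 1 cm² was opened in the shell. […] Eggs were incubated a further 72 h at 37°C and 60% humidity. CAM was fixed in acetone/ethanol for 10 min and vessels imaged.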

MCF7 = experiment: Antiproliferative activity against human MCF7 cells after 48 hrs by MTT assay; format: functional, cell-based; conditions: MCF7, 48 h; outline: as §1
[1] = biological target: T1, Vascular endothelial growth factor receptor 2 (Homo sapiens, UniProt P35968); experiment: Inhibition of VEGFR2 (unknown origin) using TK substrate after 1 hr by HTRF assay
Ishikawa = experiment: Antiproliferative activity against human Ishikawa cells after 48 hrs by MTT assay; format: functional, cell-based; outline: as §1
[2] = biological target: T1, Vascular endothelial growth factor receptor 2; conditions: at 10 µM
Estrogen receptor = biological target: T2, Estrogen receptor (Homo sapiens, UniProt P03372); experiment: Displacement of Fluormone ES2 Green from full length human ER-alpha expressed in insect cells after 2 hrs by fluorescence polarization assay
T2 sequence (P03372 whole entry): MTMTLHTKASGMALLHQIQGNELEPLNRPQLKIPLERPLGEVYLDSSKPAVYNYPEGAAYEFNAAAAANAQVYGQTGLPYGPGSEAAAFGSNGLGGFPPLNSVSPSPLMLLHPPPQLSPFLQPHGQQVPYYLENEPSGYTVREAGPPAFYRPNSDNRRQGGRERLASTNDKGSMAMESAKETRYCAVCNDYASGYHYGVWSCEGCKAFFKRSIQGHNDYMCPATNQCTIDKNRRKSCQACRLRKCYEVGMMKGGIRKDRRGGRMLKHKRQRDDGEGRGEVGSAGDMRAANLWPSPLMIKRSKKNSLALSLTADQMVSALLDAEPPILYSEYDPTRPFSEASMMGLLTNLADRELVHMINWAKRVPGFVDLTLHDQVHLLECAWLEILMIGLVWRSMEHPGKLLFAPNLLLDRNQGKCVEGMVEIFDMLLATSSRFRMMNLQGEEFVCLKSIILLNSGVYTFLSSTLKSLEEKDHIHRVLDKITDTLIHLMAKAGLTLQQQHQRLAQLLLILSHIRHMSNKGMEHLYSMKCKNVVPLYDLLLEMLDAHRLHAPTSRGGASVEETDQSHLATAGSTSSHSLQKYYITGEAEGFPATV

T1 sequence (P35968 whole entry): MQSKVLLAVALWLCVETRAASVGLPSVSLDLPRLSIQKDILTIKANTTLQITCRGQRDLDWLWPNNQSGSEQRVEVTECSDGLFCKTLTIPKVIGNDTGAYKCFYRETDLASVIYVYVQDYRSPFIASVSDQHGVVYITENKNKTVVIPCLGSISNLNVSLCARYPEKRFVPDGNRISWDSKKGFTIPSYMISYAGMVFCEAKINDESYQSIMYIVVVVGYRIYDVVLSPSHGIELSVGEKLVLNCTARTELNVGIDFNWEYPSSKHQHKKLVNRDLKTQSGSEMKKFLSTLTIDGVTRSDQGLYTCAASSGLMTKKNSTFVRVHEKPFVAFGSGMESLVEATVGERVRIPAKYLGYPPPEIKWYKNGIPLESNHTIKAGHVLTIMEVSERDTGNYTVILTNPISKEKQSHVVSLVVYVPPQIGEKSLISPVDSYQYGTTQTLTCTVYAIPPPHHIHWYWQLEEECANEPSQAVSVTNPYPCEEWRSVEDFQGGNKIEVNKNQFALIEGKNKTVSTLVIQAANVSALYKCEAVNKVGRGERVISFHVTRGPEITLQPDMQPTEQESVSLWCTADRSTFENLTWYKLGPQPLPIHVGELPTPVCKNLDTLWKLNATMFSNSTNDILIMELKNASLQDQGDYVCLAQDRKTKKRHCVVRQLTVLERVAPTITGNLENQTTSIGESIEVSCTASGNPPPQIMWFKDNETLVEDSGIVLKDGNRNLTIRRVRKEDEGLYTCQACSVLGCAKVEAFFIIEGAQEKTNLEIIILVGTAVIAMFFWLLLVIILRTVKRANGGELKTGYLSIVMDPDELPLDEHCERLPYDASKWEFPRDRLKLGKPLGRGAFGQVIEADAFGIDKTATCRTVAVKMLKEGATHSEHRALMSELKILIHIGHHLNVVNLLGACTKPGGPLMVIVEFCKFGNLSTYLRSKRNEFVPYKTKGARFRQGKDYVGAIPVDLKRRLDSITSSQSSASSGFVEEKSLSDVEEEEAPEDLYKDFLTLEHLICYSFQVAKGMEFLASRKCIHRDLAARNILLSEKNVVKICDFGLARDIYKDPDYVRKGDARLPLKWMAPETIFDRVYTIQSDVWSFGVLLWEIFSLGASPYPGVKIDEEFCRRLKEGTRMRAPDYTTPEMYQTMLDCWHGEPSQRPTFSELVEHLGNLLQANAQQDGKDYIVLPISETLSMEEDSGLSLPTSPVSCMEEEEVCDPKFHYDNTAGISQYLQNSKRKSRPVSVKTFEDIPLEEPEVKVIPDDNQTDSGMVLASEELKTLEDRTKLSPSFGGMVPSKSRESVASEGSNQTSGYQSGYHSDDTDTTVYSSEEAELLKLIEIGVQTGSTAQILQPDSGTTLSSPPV

Structure (SMILES)	IC50 (MCF7) [µM]	IC50 [1] [µM]	inhibition [2] [%]	IC50 (Estrogen receptor) [µM]	IC50 (HUVEC) [µM]	Activity (Chorioallantoic membrane)	IC50 (Ishikawa) [µM]
CCN(CC)CCNC(=O)c1c(C)[nH]c(/C=C2\C(=O)Nc3ccc(F)cc32)c1C [SUNITINIB]					6.36	Active	
CCN(CC)CCOc1ccc(Oc2nc(-c3ccc(OC)cc3)nc(Cl)c2-c2ccccc2)cc1	> 40	> 1	60.2		15.1		23.5
CCN(CC)CCOc1ccc(Oc2cc(Cl)nc(-c3ccc(OC)cc3)n2)cc1	49.6	> 1	80	5.13	23.3		24.9
CCN(CC)CC(=O)Nc1ccc(Nc2nc(-c3ccc(OC)cc3)nc(Cl)c2-c2ccccc2)cc1	> 40	> 1	40.2		> 40		> 40
COc1ccc(-c2nc(Cl)cc(Oc3ccc(OCCN(C)C)cc3)n2)cc1	> 40	> 1	61.2	5.96	> 40		> 40
COc1ccc(-c2nc(Cl)cc(Nc3ccc(NC(=O)CN(C)C)cc3)n2)cc1	> 40	> 1	66.2		> 40		> 40
CCN(CC)CC(=O)Nc1ccc(Nc2cc(Cl)nc(-c3ccc(OC)cc3)n2)cc1	> 40	> 1	44		15		5.81
COc1ccc(-c2nc(Cl)cc(Nc3ccc(NC(=O)CN4CCCC4)cc3)n2)cc1	23.4	> 1	61.3	2.86	4.82		18.4

Second part, led by results:

IC50 (MCF7) [µM]	IC50 [1] [µM]	inhibition [2] [%]	IC50 (Estrogen receptor) [µM]	Structure (SMILES)	IC50 (HUVEC) [µM]	Activity (Chorioallantoic membrane)	IC50 (Ishikawa) [µM]
13.2				O=C(c1ccc(OCCN2CCCCC2)cc1)c1c(-c2ccc(O)cc2)sc2cc(O)ccc12 [RALOXIFENE]			24.4
21.8	0.101	90.9		COc1ccc(-c2nc(Cl)c(-c3ccccc3)c(Oc3ccc(OCCN(C)C)cc3)n2)cc1	11.7		17.7
15.5				CC/C(=C(\c1ccccc1)c1ccc(OCCN(C)C)cc1)c1ccccc1 [TAMOXIFEN]			26.5
21.3	> 1	39.8	6.22	COc1ccc(-c2nc(Cl)cc(Oc3ccc(OCCN4CCCC4)cc3)n2)cc1	15.8		25.5
